We go through four molecules from ChEMBL document CHEMBL3352502, “A dual inhibitor of matrix metalloproteinases and a disintegrin and metalloproteinases, [¹⁸F]FB-ML5, as a molecular probe for non-invasive MMP/ADAM-targeted imaging” (Bioorg Med Chem, 2015).

Data set [1] has as its target Matrix metalloproteinase-9 (Homo sapiens, UniProt P14780). As to the kind of experiment: Inhibition of human recombinant MMP9 catalytic domain using Mca-Pro-Leu-Gly-Leu-Dpa-Ala-Arg-NH2 fluorogenic substrate. The method in brief:
(§1)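 Recombinant human catalytic domains (MMP-2; MMP-9 lacking fibronectin type II insert and MMP-12, both E. coli-expressed) at 10 ng per well with fluorogenic substrate. Buffer: 50 mM Tris pH 7.4, 0.2 M NaCl, 10 mM CaCl₂, ZnCl₂, 0.05% v/v Brij-35. Fluorescence rise (ex 320/em 440 nm) read for 15 min at 20 °C over inhibitor series up to 1000 nM (or 100 µM). IC50 by sigmoidal fit, triplicate.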

Data set [2] has as its system Lung. As to the kind of experiment: Drug uptake in HT1080 cells xenografted mouse lung after 90 mins. Format: ADME, cell-based, HT-1080. Particulars: in vivo, 1.5 h. Summed up:
(§2)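 Male BALB/c nu/nu mice, 7–8 weeks old, were given (2–2.5)×10⁶ HT1080 cells s.c. in the right shoulder in Matrigel/EMEM (1:1). They were used 14–21 days later at tumor volume 0.3–0.6 mL. [¹⁸F]FB-ML5 was given alone or co-injected with 2.5 mg/kg ML5. Tissues were weighed and gamma-counted. SUVmean = tissue MBq/g ÷ (injected MBq/body weight g). n = 6 per group, mean ± SD, unpaired t-test.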

Data set [3] deals with Tumour. The data set can be described thus: Drug uptake in HT1080 cells xenografted mouse tumor after 90 mins in presence of non-radioactive ML5. As to conditions: in vivo, 1.5 h. Type of data set: ADME, Neoplasm, HT-1080. The method in brief:
as §2

Data set [4] can be described thus: Drug uptake in HT1080 cells xenografted mouse assessed as large intestine to plasma ratio after 90 mins. Particulars: large intestine and plasma. Type of data set: ADME, cell-based, HT-1080. The method in brief:
(§3)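 Male BALB/c nude mice, 7–8 weeks, with (2–2.5)×10⁶ HT1080 cells in Matrigel/EMEM injected subcutaneously into the right shoulder. Tracer injected when tumors reached 0.3–0.6 mL (14–21 days), followed by a 90 min microPET scan. Ex vivo: organs and plasma gamma-counted at 90 min p.i. SUV_mean for each tissue divided by plasma SUV_mean. n = 6, mean SD.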

For data set [5], the system named is Heart. The data set can be described thus: Drug uptake in HT1080 cells xenografted mouse heart after 90 mins in presence of non-radioactive ML5. Format: ADME, cell-based, HT-1080. As to conditions: in vivo, 1.5 h. The method in brief: as §2
The subject of data set [6] is Lung. As to the kind of experiment: Drug uptake in HT1080 cells xenografted mouse lung after 90 mins in presence of non-radioactive ML5. Format: ADME, cell-based, HT-1080. Particulars: in vivo, 1.5 h. The method in brief:
as §2

Data set [7] relates to Intestine. The data set can be described thus: Drug uptake in HT1080 cells xenografted mouse large intestine after 90 mins in presence of non-radioactive ML5. Format: ADME, cell-based, HT-1080. As to conditions: in vivo, 1.5 h. Summed up: as §2
Data set [8] in a line: Drug uptake in HT1080 cells xenografted mouse assessed as liver to plasma ratio after 90 mins in presence of non-radioactive ML5. Format: ADME, cell-based, HT-1080. As to conditions: liver and plasma. Summed up:
(§4)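 Same HT1080 subcutaneous xenograft in male BALB/c nude mice. The tracer was co-injected with 2.5 mg/kg non-radioactive ML5 and scanned for 90 min. Organs and plasma were gamma-counted ex vivo at 90 min p.i. The tissue/plasma SUV_mean ratio was calculated. n = 6, mean SD, unpaired two-sided t-test against the group without ML5.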

A short description of data set [9]: Drug uptake in HT1080 cells xenografted mouse assessed as heart to plasma ratio after 90 mins. Format: ADME, cell-based, HT-1080. As to conditions: heart and plasma. Summed up:
as §3

A short description of data set [10]: Octanol-water partition coefficient, log P of the compound. Type of data set: physicochemical. The method in brief: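 About 5 kBq [¹⁸F]FB-ML5 in saline was mixed with 495 µL PBS pH 7.4 and 500 µL n-octanol. Vortexed 5 min, centrifuged 5 min at 3000 rpm, then 100 µL of each layer gamma-counted. logP = log₁₀(cpm octanol/cpm aqueous), triplicate.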
The test system of data set [11] is Intestine. The data set can be described thus: Drug uptake in HT1080 cells xenografted mouse small intestine after 90 mins. Type of data set: ADME, cell-based, HT-1080. As to conditions: in vivo, 1.5 h. Summed up:
as §2

Data set [12] concerns Bone. As to the kind of experiment: Drug uptake in HT1080 cells xenografted mouse bone after 90 mins. Format: ADME, cell-based, Bone element, HT-1080. Particulars: in vivo, 1.5 h. The method in brief: as §2
Data set [13] can be described thus: Drug uptake in HT1080 cells xenografted mouse assessed as bone to plasma ratio after 90 mins. Format: ADME, cell-based, HT-1080. As to conditions: bone and plasma. The method in brief: as §3
Data set [14] in a line: Drug uptake in HT1080 cells xenografted mouse assessed as heart to plasma ratio after 90 mins in presence of non-radioactive ML5. Type of data set: ADME, cell-based, HT-1080. Particulars: heart and plasma. Summed up:
as §4

The test system of data set [15] is Bone. As to the kind of experiment: Drug uptake in HT1080 cells xenografted mouse bone after 90 mins in presence of non-radioactive ML5. Type of data set: ADME, cell-based, Bone element, HT-1080. Particulars: in vivo, 1.5 h. The method in brief:
as §2

Data set [16] can be described thus: Drug uptake in HT1080 cells xenografted mouse assessed as liver to plasma ratio after 90 mins. As to conditions: liver and plasma. Format: ADME, cell-based, HT-1080. Summed up:
as §3

The nature of data set [17]: Drug uptake in HT1080 cells xenografted mouse assessed as tumor to plasma ratio after 90 mins. Format: ADME, cell-based, HT-1080. Particulars: tumor and plasma. The method in brief: as §3
Data set [18] deals with Plasma. The data set can be described thus: Drug uptake in HT1080 cells xenografted mouse plasma assessed as parent compound after 90 mins. Format: ADME, cell-based, HT-1080. Particulars: in vivo, 1.5 h. Summed up: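 Parent fraction in plasma of control HT1080-bearing mice at 90 min p.i. Plasma (250 µL) was deproteinized with 750 µL ACN, centrifuged 3 min at 3000 rpm and filtered (0.22 µm). Analysed by semi-preparative reverse-phase HPLC with radioactivity detection; % intact tracer of total plasma radioactivity, n = 2.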

For data set [19], the system named is Plasma. As to the kind of experiment: Drug uptake in HT1080 cells xenografted mouse plasma after 90 mins in presence of non-radioactive ML5. Format: ADME, cell-based, HT-1080. As to conditions: in vivo, 1.5 h. Summed up:
as §2

Data set [20] in a line: Drug uptake in HT1080 cells xenografted mouse assessed as large intestine to plasma ratio after 90 mins in presence of non-radioactive ML5. Type of data set: ADME, cell-based, HT-1080. Particulars: large intestine and plasma. The method in brief: as §4
Data set [21] in a line: Drug uptake in HT1080 cells xenografted mouse assessed as bone to plasma ratio after 90 mins in presence of non-radioactive ML5. As to conditions: bone and plasma. Type of data set: ADME, cell-based, HT-1080. Summed up: as §4
Data set [22] has as its system Tumour. As to the kind of experiment: Drug uptake in HT1080 cells xenografted mouse tumor after 90 mins. Type of data set: ADME, Neoplasm, HT-1080. Particulars: in vivo, 1.5 h. The method in brief:
as §2

Data set [23] has as its system Plasma. The data set can be described thus: Drug uptake in HT1080 cells xenografted mouse plasma after 90 mins. Type of data set: ADME, cell-based, HT-1080. As to conditions: in vivo, 1.5 h. Summed up: as §2
The subject of data set [24] is Liver. As to the kind of experiment: Drug uptake in HT1080 cells xenografted mouse liver after 90 mins in presence of non-radioactive ML5. Type of data set: ADME, cell-based, HT-1080. As to conditions: in vivo, 1.5 h. Summed up: as §2
Data set [25] deals with Intestine. The data set can be described thus: Drug uptake in HT1080 cells xenografted mouse large intestine after 90 mins. Format: ADME, cell-based, HT-1080. As to conditions: in vivo, 1.5 h. Summed up:
as §2

For data set [26], the system named is Liver. As to the kind of experiment: Drug uptake in HT1080 cells xenografted mouse liver after 90 mins. Type of data set: ADME, cell-based, HT-1080. Particulars: in vivo, 1.5 h. The method in brief: as §2
Data set [27] can be described thus: Drug uptake in HT1080 cells xenografted mouse assessed as tumor to plasma ratio after 90 mins in presence of non-radioactive ML5. Format: ADME, cell-based, HT-1080. Particulars: tumor and plasma. Summed up: as §4
Data set [28] concerns Heart. As to the kind of experiment: Drug uptake in HT1080 cells xenografted mouse heart after 90 mins. Format: ADME, cell-based, HT-1080. Particulars: in vivo, 1.5 h. The method in brief:
as §2

The target of data set [29] is Macrophage metalloelastase (Homo sapiens, UniProt P39900). The data set can be described thus: Inhibition of human recombinant MMP12 catalytic domain Mca-Pro-Leu-Gly-Leu-Dpa-Ala-Arg-NH2 fluorogenic substrate. Summed up:
as §1

Data set [30] has as its target 72 kDa type IV collagenase (Homo sapiens, UniProt P08253). As to the kind of experiment: Inhibition of human recombinant MMP2 catalytic domain using Mca-Pro-Leu-Gly-Leu-Dpa-Ala-Arg-NH2 fluorogenic substrate. Summed up: as §1

Chain of Matrix metalloproteinase-9 (P14780 whole entry, the tested form may be a part): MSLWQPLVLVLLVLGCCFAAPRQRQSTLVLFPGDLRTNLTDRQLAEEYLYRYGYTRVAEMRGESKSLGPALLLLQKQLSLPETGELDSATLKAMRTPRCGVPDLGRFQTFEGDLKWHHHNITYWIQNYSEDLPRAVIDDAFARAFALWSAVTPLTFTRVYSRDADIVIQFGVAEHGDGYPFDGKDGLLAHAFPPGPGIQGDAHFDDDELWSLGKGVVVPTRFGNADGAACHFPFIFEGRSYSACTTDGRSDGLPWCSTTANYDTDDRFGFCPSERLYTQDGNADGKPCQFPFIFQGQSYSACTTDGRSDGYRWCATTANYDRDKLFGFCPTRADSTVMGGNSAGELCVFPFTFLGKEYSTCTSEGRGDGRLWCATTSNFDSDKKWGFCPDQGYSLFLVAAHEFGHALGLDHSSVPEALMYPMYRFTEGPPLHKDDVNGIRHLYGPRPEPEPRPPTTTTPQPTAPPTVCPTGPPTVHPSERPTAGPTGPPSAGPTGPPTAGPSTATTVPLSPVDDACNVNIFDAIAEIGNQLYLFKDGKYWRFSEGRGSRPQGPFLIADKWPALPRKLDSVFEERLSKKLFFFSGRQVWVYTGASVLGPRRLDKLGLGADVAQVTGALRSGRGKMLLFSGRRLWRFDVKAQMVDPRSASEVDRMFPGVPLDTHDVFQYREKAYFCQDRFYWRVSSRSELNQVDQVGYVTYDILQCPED
Chain of Macrophage metalloelastase (P39900 whole entry, the tested form may be a part): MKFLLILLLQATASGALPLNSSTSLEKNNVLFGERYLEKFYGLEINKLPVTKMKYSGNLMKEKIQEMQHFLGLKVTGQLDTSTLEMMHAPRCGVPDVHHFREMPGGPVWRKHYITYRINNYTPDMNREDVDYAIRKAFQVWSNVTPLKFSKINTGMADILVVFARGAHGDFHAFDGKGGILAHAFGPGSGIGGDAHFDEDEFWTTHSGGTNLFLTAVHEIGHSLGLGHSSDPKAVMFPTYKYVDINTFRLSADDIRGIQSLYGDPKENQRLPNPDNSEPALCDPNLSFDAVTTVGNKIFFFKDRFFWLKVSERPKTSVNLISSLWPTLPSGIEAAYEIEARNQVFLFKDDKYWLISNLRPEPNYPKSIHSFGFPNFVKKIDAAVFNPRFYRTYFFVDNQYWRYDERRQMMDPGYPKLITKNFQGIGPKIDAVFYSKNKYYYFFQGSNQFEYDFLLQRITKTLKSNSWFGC
Chain of 72 kDa type IV collagenase (P08253 whole entry, the tested form may be a part): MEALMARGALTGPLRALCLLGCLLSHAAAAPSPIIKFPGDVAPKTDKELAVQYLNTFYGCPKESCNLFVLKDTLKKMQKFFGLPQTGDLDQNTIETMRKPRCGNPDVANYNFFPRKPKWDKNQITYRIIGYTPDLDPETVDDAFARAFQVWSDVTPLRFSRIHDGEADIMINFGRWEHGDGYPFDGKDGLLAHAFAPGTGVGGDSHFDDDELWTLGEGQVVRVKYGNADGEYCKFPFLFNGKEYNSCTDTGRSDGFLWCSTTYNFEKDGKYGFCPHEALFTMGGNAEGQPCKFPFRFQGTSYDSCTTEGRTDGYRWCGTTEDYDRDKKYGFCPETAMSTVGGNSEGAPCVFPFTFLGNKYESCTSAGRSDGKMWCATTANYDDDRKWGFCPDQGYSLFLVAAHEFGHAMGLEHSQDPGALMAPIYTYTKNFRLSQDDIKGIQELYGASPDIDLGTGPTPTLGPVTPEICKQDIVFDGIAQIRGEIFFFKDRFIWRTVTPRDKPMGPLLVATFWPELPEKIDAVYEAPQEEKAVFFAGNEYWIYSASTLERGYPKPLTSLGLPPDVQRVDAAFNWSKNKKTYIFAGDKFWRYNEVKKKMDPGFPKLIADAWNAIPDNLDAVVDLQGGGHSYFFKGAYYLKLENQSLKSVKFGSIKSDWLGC

As to `CC(C)C[C@H](CC(=O)NOC(=O)c1ccc(F)cc1)C(=O)N[C@@H](Cc1ccccc1)C(=O)N[C@@H](CCCCNC(=O)c1ccc(F)cc1)C(N)=O`, in [1], the IC50 is 1490 nM.
On to `CC(C)C[C@H](CC(=O)NO)C(=O)N[C@@H](Cc1ccccc1)C(=O)N[C@@H](CCCCNC(=O)c1ccc([18F])cc1)C(N)=O`, for which the SUV in the data set with Lung [2] is on record as 0.254; with Tumour [3] it was 0.041; in the data set with Heart [5] it was 0.043; with Lung [6], 0.106; in the data set with Intestine [7], 2.75; in the data set with Intestine [11], 5.207. The SUV is 0.041 in the data set with Bone [12]; 0.017 with Bone [15]; 0.185 in the data set with Plasma [19]; 0.145 in the data set with Tumour [22]; 0.238 with Plasma [23]; 2 in the data set with Liver [24]. Further, the SUV amounted to 1.8 in the data set with Intestine [25], 4.58 in the data set with Liver [26] and 0.111 with Heart [28]. The Kp at 1.5 h in data set [4] turned out to be 7.83; in data set [8], 10.9; in data set [9] it was 0.482; in data set [13] it was 0.179; in data set [14], 0.235; in data set [16], 19.2. For the same molecule, the Kp at 1.5 h in [17] worked out at 0.597; in [20], 14.8; in [21] it was 0.09; in [27] it was 0.231. Also, the logP in data set [10] was determined as 1.11. The Drug uptake in the data set with Plasma [18] turned out to be 23.2%.
`CC(C)C[C@H](CC(=O)NO)C(=O)N[C@@H](Cc1ccccc1)C(=O)N[C@@H](CCCCNC(=O)c1ccc(F)cc1)C(N)=O`: the IC50 is 31.5 nM in data set [1], 138 nM in data set [29] and 12.5 nM in [30].
Take `CC(C)C[C@H](CC(=O)NO)C(=O)N[C@@H](Cc1ccccc1)C(=O)N[C@@H](CCCCN)C(N)=O`: the concentration for half-maximal inhibition (IC50) was 19.5 nM in data set [1], 2 nM in [29] and 7.4 nM in data set [30].
